Assay results: ChEMBL document CHEMBL2331228, “Synthesis and insight into the structure-activity relationships of chalcones as antimalarial agents” (J Med Chem, 2013)
In brackets after ≈: the same amount, converted by molar mass.

Columns and labels:
Plasmodium falciparum [1] = test: Antimalarial activity against schizont stage of chloroquine-sensitive Plasmodium falciparum 3D7 after more than 40 hrs by Giemsa staining-based light microscopic analysis; assay type: functional; conditions: 3D7, 40 h
Outline: (§1)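 Ring stages (5% D-sorbitol synchronized) of 3D7 were grown in RPMI with 10% FBS, gentamycin and Fungizone at 37 °C under CO2. They were exposed in duplicate to compound (DMSO stock, 5 mg/mL) at 2, 10 and 50 μg/mL, with 3% cell suspension and 1% parasitized cells, for >40 h. Giemsa-stained thin smears were counted for schizonts. MIC is the lowest concentration giving 100% inhibition of schizont maturation.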

Plasmodium falciparum [2] = test: Antimalarial activity against schizont stage of chloroquine-sensitive Plasmodium falciparum 3D7 assessed as reduction in parasitemia at 50 ug/ml after more than 40 hrs by Giemsa staining-based light microscopy; assay type: functional; design: scale not given: the % may be the effect or the level left; outline: as §1

MIC (Plasmodium falciparum [1])	Compound	Activity (Plasmodium falciparum [2])
> 124 µM	COc1ccc(/C=C/C(=O)c2ccc3c(c2O)C=CC(C)(CCC=C(C)C)O3)cc1 (stereo unspecified)	<100%
> 140 µM	CC1(C)C=Cc2c(ccc(C(=O)/C=C/c3cnc4ccccc4c3)c2O)O1	<100%
128 µM (≈ 50.1 µg/mL)	CC(C)=CCCC1(C)C=Cc2c(ccc(C(=O)/C=C/c3ccc(F)cc3)c2O)O1 (stereo unspecified)	
> 123 µM	CC(C)=CCCC1(C)C=Cc2c(ccc(C(=O)/C=C/c3ccc(Cl)cc3)c2O)O1 (stereo unspecified)	<100%
119 µM (≈ 50.1 µg/mL)	CC(C)=CCCC1(C)C=Cc2c(ccc(C(=O)/C=C/c3ccc([N+](=O)[O-])cc3)c2O)O1 (stereo unspecified)	
28.2 µM (≈ 10 µg/mL)	COc1ccc(/C=C/C(=O)c2cc(CC=C(C)C)c(O)cc2O)cc1O	
28.4 µM (≈ 10 µg/mL)	CCOc1ccc(/C=C/C(=O)c2cc(CC=C(C)C)c(O)cc2O)cc1	
123 µM (≈ 50.1 µg/mL)	Cc1ccc2nc(Cl)c(/C=C/C(=O)c3ccc4c(c3O)C=CC(C)(C)O4)cc2c1	
22.6 µM (≈ 9.28 µg/mL)	CC(C)=CCCC1(C)C=Cc2c(ccc(C(=O)/C=C/c3ccc(F)c(F)c3)c2O)O1 (stereo unspecified)	
29.6 µM (≈ 10 µg/mL)	COc1ccccc1/C=C/C(=O)c1cc(CC=C(C)C)c(O)cc1O	
> 120 µM	CC(C)=CCCC1(C)C=Cc2c(ccc(C(=O)/C=C/c3ccc(N(C)C)cc3)c2O)O1 (stereo unspecified)	<100%
9.12 µM (≈ 3.84 µg/mL)	CC(C)=CCCC1(C)C=Cc2ccc(O)c(C(=O)CCc3cc(C=O)ccc3O)c2O1 (stereo unspecified)	
28.6 µM (≈ 10 µg/mL)	CC1(C)C=Cc2c(ccc(C(=O)/C=C/c3cc(C=O)ccc3O)c2O)O1	
> 148 µM	COc1ccc(CCC(=O)c2ccc3c(c2O)C=CC(C)(C)O3)cc1	<100%
4.11 µM (≈ 2 µg/mL)	CC(C)=CCCC1(C)C=Cc2c(ccc(C(=O)/C=C/c3cccnc3)c2OCCN2CCCCC2)O1 (stereo unspecified)	
115 µM (≈ 50.1 µg/mL)	COc1ccc(/C=C/C(=O)c2ccc3c(c2O)C=CC(C)(CCC=C(C)C)O3)cc1OC (stereo unspecified)	
137 µM (≈ 50.1 µg/mL)	COc1ccc(/C=C/C(=O)c2ccc3c(c2O)C=CC(C)(C)O3)cc1OC	
130 µM (≈ 50.2 µg/mL)	CC1(C)C=Cc2c(ccc(C(=O)/C=C/c3ccc(Br)cc3)c2O)O1	
19.3 µM (≈ 10 µg/mL)	CC(C)=CCCC1(C)C=Cc2c(ccc(C(=O)/C=C/c3ccc4oc(C(=O)c5ccccc5)cc4c3)c2O)O1 (stereo unspecified)	
> 136 µM	CCOc1cc(/C=C/C(=O)c2ccc3c(c2O)C=CC(C)(C)O3)ccc1F	<100%
> 111 µM	CC(C)=CCCC1(C)C=Cc2c(ccc(C(=O)/C=C/c3ccc(Br)cc3)c2O)O1 (stereo unspecified)	<100%
> 149 µM	COc1ccc(/C=C/C(=O)c2ccc3c(c2O)C=CC(C)(C)O3)cc1	<100%
> 91.2 µM	COc1ccc(C(=O)c2cc3cc(/C=C/C(=O)c4ccc5c(c4O)C=CC(C)(CCC=C(C)C)O5)ccc3o2)cc1 (stereo unspecified)	<100%
3.26 µM (≈ 2 µg/mL)	CC(C)=CCCC1(C)C=Cc2c(ccc(C(=O)/C=C/c3ccc(OCCN4CCCCC4)cc3)c2OCCN2CCCCC2)O1 (stereo unspecified)	
28.2 µM (≈ 10 µg/mL)	COc1cc(/C=C/C(=O)c2cc(CC=C(C)C)c(O)cc2O)ccc1O	

MIC (Plasmodium falciparum [1])	Compound	Activity (Plasmodium falciparum [2])
136 µM (≈ 50.1 µg/mL)	CCOc1cc(F)ccc1/C=C/C(=O)c1ccc2c(c1O)C=CC(C)(C)O2	
24.9 µM (≈ 10 µg/mL)	CC(C)=CCCC1(C)C=Cc2c(ccc(/C=C/C(=O)c3ccc(C)c(C)c3)c2O)O1 (stereo unspecified)	
5.33 µM (≈ 2 µg/mL)	CC(C)=CCCC1(C)C=Cc2c(ccc(C(=O)/C=C/c3cccnc3)c2O)O1 (stereo unspecified)	
27.2 µM (≈ 10 µg/mL)	COCOc1ccc(/C=C/C(=O)c2cc(CC=C(C)C)c(O)cc2O)cc1	
127 µM (≈ 50.1 µg/mL)	CC(C)CCCC1(C)CCc2c(ccc(C(=O)/C=C/c3ccc(O)cc3)c2O)O1 (stereo unspecified)	
15.2 µM (≈ 10 µg/mL)	COCOc1ccc(/C=C/C(=O)c2c(O)c3c(c4c2OC(C)(CCC=C(C)C)C=C4)OC(C)(CCC=C(C)C)C=C3)cc1C(OC)OC (stereo unspecified)	
146 µM (≈ 50 µg/mL)	CC1(C)C=Cc2c(ccc(C(=O)/C=C/c3ccc(F)c(F)c3)c2O)O1	
25.6 µM (≈ 10 µg/mL)	CC(C)=CCCC1(C)C=Cc2c(ccc(C(=O)/C=C/c3ccc(O)cc3)c2O)O1 (stereo unspecified) [LESPEOL]	
128 µM (≈ 50.1 µg/mL)	CC1(C)C=Cc2c(ccc(C(=O)/C=C/c3cc4ccccc4nc3Cl)c2O)O1	
29.4 µM (≈ 10 µg/mL)	CC1(C)C=Cc2c(ccc(C(=O)CCc3ccc(O)c(O)c3)c2O)O1	
> 136 µM	COc1ccc(CCC(=O)c2ccc3c(c2O)C=CC(C)(C)O3)cc1OC	<100%
113 µM (≈ 50.2 µg/mL)	CC(C)=CCCC1(C)C=Cc2c(ccc(C(=O)/C=C/c3cc(Cl)cc(Cl)c3)c2O)O1 (stereo unspecified)	
32.6 µM (≈ 10 µg/mL)	CC1(C)C=Cc2c(ccc(C(=O)/C=C/c3cccnc3)c2O)O1	
147 µM (≈ 50.1 µg/mL)	CC1(C)C=Cc2c(ccc(C(=O)/C=C/c3ccc(Cl)cc3)c2O)O1	
155 µM (≈ 50.1 µg/mL)	CC1(C)C=Cc2c(ccc(C(=O)/C=C/c3ccc(O)cc3)c2O)O1	
142 µM (≈ 50.1 µg/mL)	CC(C)=CCc1cc(C(=O)/C=C/c2ccc(N(C)C)cc2)c(O)cc1O	
> 149 µM	COc1ccccc1/C=C/C(=O)c1ccc2c(c1O)C=CC(C)(C)O2	<100%
124 µM (≈ 50.1 µg/mL)	COc1ccccc1/C=C/C(=O)c1ccc2c(c1O)C=CC(C)(CCC=C(C)C)O2 (stereo unspecified)	
25.8 µM (≈ 10 µg/mL)	CC(C)=CCCC1(C)C=Cc2c(ccc(/C=C/C(=O)c3cccc(C)c3)c2O)O1 (stereo unspecified)	
25.2 µM (≈ 10 µg/mL)	COc1cc(OC)c(OC)cc1/C=C/C(=O)c1ccc2c(c1O)C=CC(C)(C)O2	
28.2 µM (≈ 10 µg/mL)	COc1ccc(/C=C/C(=O)c2ccc(O)c(CC=C(C)C)c2O)cc1O	
5.01 µM (≈ 2 µg/mL)	CC(C)=CCCC1(C)C=Cc2c(ccc(C(=O)/C=C/c3ccc(C#N)cc3)c2O)O1 (stereo unspecified)	
> 142 µM	CC1(C)C=Cc2c(ccc(C(=O)/C=C/c3ccc([N+](=O)[O-])cc3)c2O)O1	<100%
> 113 µM	CC(C)=CCCC1(C)C=Cc2c(ccc(C(=O)/C=C/c3ccc(Cl)cc3Cl)c2O)O1 (stereo unspecified)	<100%
26.7 µM (≈ 10 µg/mL)	CC(C)=CCCC1(C)C=Cc2c(ccc(C(=O)/C=C/c3ccccn3)c2O)O1 (stereo unspecified)	

MIC (Plasmodium falciparum [1])	Compound	Activity (Plasmodium falciparum [2])
25.1 µM (≈ 10 µg/mL)	COc1cc(OC)c(OC)cc1/C=C/C(=O)c1cc(CC=C(C)C)c(O)cc1O	
3.67 µM (≈ 2 µg/mL)	CC1(C)C=Cc2c(ccc(C(=O)/C=C/c3ccc(OCCN4CCCCC4)cc3)c2OCCN2CCCCC2)O1	
27.2 µM (≈ 10 µg/mL)	COc1ccc(/C=C/C(=O)c2cc(CC=C(C)C)c(O)cc2O)cc1OC	
32.6 µM (≈ 10 µg/mL)	CC1(C)C=Cc2c(ccc(C(=O)/C=C/c3ccccn3)c2O)O1	
123 µM (≈ 50.1 µg/mL)	COc1ccc(/C=C/C(=O)c2ccc3c(c2O)CCC(C)(CCCC(C)C)O3)cc1 (stereo unspecified)	
23.5 µM (≈ 10 µg/mL)	CC(C)=CCCC1(C)C=Cc2c(ccc(C(=O)/C=C/c3cnc4ccccc4c3)c2O)O1 (stereo unspecified)	
146 µM (≈ 50.1 µg/mL)	CC(C)=CCc1cc(C(=O)/C=C/c2ccc(Cl)cc2)c(O)cc1O	
120 µM (≈ 50.1 µg/mL)	CCOc1ccc(/C=C/C(=O)c2ccc3c(c2O)C=CC(C)(CCC=C(C)C)O3)cc1 (stereo unspecified)	
32.4 µM (≈ 10 µg/mL)	CC1(C)CCc2c(ccc(C(=O)/C=C/c3cccnc3)c2O)O1	
32.4 µM (≈ 10 µg/mL)	CC1(C)CCc2cc(C(=O)/C=C/c3cccnc3)c(O)cc2O1	
5.27 µM (≈ 2 µg/mL)	CC(C)CCCC1(C)CCc2c(ccc(C(=O)/C=C/c3cccnc3)c2O)O1 (stereo unspecified)	
> 146 µM	CC1(C)C=Cc2c(ccc(C(=O)/C=C/c3ccc(F)cc3F)c2O)O1	<100%
27.5 µM (≈ 10 µg/mL)	CC(=O)Oc1ccc(/C=C/C(=O)c2ccc3c(c2O)C=CC(C)(C)O3)cc1	
10.3 µM (≈ 4.33 µg/mL)	CC(C)=CCCC1(C)C=Cc2c(ccc(C(=O)CCc3cc(C=O)ccc3O)c2O)O1 (stereo unspecified)	
4.77 µM (≈ 2 µg/mL)	CC(C)=CCCC1(C)C=Cc2c(ccc(C(=O)/C=C/c3cccc([N+](=O)[O-])c3)c2O)O1 (stereo unspecified)	
30.9 µM (≈ 10 µg/mL)	CC1(C)C=Cc2c(ccc(C(=O)CCc3ccc(O)cc3)c2O)O1	
5.34 µM (≈ 2 µg/mL)	CC1(C)C=Cc2c(ccc(C(=O)/C=C/c3ccc(Cl)cc3Cl)c2O)O1	
154 µM (≈ 50.1 µg/mL)	CC1(C)C=Cc2c(ccc(C(=O)/C=C/c3ccc(F)cc3)c2O)O1	
106 µM (≈ 50.1 µg/mL)	CC(C)=CCCC1(C)C=Cc2c(ccc(C(=O)/C=C/c3cc4cc(C)ccc4nc3Cl)c2O)O1 (stereo unspecified)	
109 µM (≈ 50.1 µg/mL)	CC(C)=CCCC1(C)C=Cc2c(ccc(C(=O)/C=C/c3cc4ccccc4nc3Cl)c2O)O1 (stereo unspecified)	
21.6 µM (≈ 10 µg/mL)	COCOc1ccc(/C=C/C(=O)c2ccc3c(c2O)C=CC(C)(CCC=C(C)C)O3)cc1C=O (stereo unspecified)	
> 151 µM	CC1(C)C=Cc2c(ccc(C(=O)/C=C/c3ccc(C#N)cc3)c2O)O1	<100%
21.6 µM (≈ 10 µg/mL)	COc1cc(/C=C/C(=O)c2ccc3c(c2O)C=CC(C)(CCC=C(C)C)O3)cc(OC)c1OC (stereo unspecified)	
> 143 µM	CCOc1ccc(/C=C/C(=O)c2ccc3c(c2O)C=CC(C)(C)O3)cc1	<100%
28.6 µM (≈ 9.67 µg/mL)	COc1ccc(/C=C/C(=O)c2cc(CC=C(C)C)c(O)cc2O)cc1	
